Data taken from ChEMBL document CHEMBL3414569, “Amino acid modified xanthone derivatives: novel, highly promising membrane-active antimicrobials for multidrug-resistant Gram-positive bacterial infections” (J Med Chem, 2015).
Converted amounts (≈) assume the structure as drawn. The source made the active and inactive calls.

Experiments:
[1] = test system: Staphylococcus aureus; assay: Antimicrobial activity against Staphylococcus aureus DM4001 by broth macrodilution method; type: functional
In short: (§1)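 Broth macrodilution MIC in Mueller Hinton broth following CLSI guidelines. Inoculum was prepared by direct colony suspension from an 18−20 h tryptic soy agar plate.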

[2] = test system: Staphylococcus aureus; assay: Antimicrobial activity against methicillin resistant Staphylococcus aureus DM21455 by broth macrodilution method; type: functional; in short: as §1
[3] = test system: Staphylococcus aureus; assay: Antimicrobial activity against methicillin resistant Staphylococcus aureus DM09809R by broth macrodilution method; type: functional; in short: as §1
[4] = test system: Bacillus cereus; assay: Antimicrobial activity against Bacillus cereus ATCC 11778 by broth macrodilution method; type: functional
In short: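 CLSI broth macrodilution in Mueller Hinton broth. Inoculum was made by direct colony suspension from colonies on an 18−20 h tryptic soy agar plate. The value is the MIC.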

[5] = Induction of hemolysis in New Zealand white rabbit RBC after 1 hr; type: cell-based, Oryctolagus cuniculus, Erythrocyte; settings: New Zealand white, red blood cells (RBC)
In short: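 Fresh red blood cells isolated from New Zealand white rabbits. Lysis measured over a compound concentration series; HC50 taken as the concentration lysing 50% of RBCs.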

[6] = Retention time of the compound; type: physicochemical
In short: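 Reverse-phase HPLC of 20 μL injections of a 10 μg/mL sample at 1 mL/min. Gradient: 5−55% ACN over 5 min, then 55−95% over 15 min.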

[7] = Selectivity index, ratio of HC50 for induction of hemolysis in New Zealand white rabbit RBC to MIC for Staphylococcus aureus DM4001
[8] = Selectivity index, ratio of HC50 for induction of hemolysis in New Zealand white rabbit RBC to MIC for Staphylococcus aureus DM21455
[9] = Selectivity index, ratio of HC50 for induction of hemolysis in New Zealand white rabbit RBC to MIC for Staphylococcus aureus DM09809R
[10] = Selectivity index, ratio of HC50 for induction of hemolysis in New Zealand white rabbit RBC to MIC for Bacillus cereus ATCC 11778
[11] = test system: Staphylococcus aureus; assay: Antimicrobial activity against methicillin sensitive Staphylococcus aureus isolates by broth macrodilution method; type: functional
[12] = test system: Staphylococcus aureus; assay: Antimicrobial activity against vancomycin-intermediate sensitive Staphylococcus aureus isolates by broth macrodilution method; type: functional
[13] = test system: Staphylococcus aureus; assay: Antimicrobial activity against methicillin resistant Staphylococcus aureus isolates by broth macrodilution method; type: functional
[14] = test system: Staphylococcus aureus; assay: Antimicrobial activity against epidemic methicillin resistant Staphylococcus aureus isolates by broth macrodilution method; type: functional
[15] = test system: Staphylococcus aureus; assay: Antimicrobial activity against multidrug resistant Staphylococcus aureus isolates by broth macrodilution method; type: functional
[16] = test system: Staphylococcus epidermidis; assay: Antimicrobial activity against Staphylococcus epidermidis isolates by broth macrodilution method; type: functional
[17] = test system: Enterococcus; assay: Antimicrobial activity against vancomycin-sensitive Enterococcus isolates by broth macrodilution method; type: functional
[18] = test system: Enterococcus; assay: Antimicrobial activity against vancomycin-resistant Enterococcus isolates by broth macrodilution method; type: functional
[19] = test system: Streptococcus; assay: Antimicrobial activity against Streptococcus isolates by broth macrodilution method; type: functional
[20] = test system: Corynebacterium jeikeium; assay: Antimicrobial activity against Corynebacterium jeikeium isolates by broth macrodilution method; type: functional
[21] = test system: Listeria monocytogenes; assay: Antimicrobial activity against Listeria monocytogenes isolates by broth macrodilution method; type: functional
[22] = test system: Staphylococcus aureus; assay: Bactericidal activity against methicillin resistant Staphylococcus aureus DM21455 assessed as induction of bacterial killing at 1 times MIC after 1 hr by cell counting based time kill assay; type: functional
In short: (§2)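 Time-kill at 35 °C with colonies taken from an 18−20 h tryptic soy agar plate and suspended in CA-MHB at 10^5−10^6 CFU/mL, then drug added. Aliquots taken at set times were diluted 10-fold serially in D/E neutralization broth, spread on tryptic soy agar, incubated 48−72 h at 35 °C, and colonies counted. Strains: MRSA DM21455, vanA and vanB VRE.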

[23] = test system: Staphylococcus aureus; assay: Bactericidal activity against methicillin resistant Staphylococcus aureus DM21455 assessed as induction of bacterial killing at 2 times MIC after 30 mins by cell counting based time kill assay; type: functional; in short: as §2
[24] = test system: Staphylococcus aureus; assay: Antimicrobial activity against Staphylococcus aureus ATCC 29213 by broth macrodilution method; type: functional; in short: as §1
[25] = test system: Lipid bilayer; assay: Induction of vesicle leakage in DOPE/DOPG large unilamellar vesicles assessed as calcein release at 1/16 compound to lipid ratio by fluorescence assay; type: functional
In short: (§3)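 100 nm LUVs (DOPE/DOPG 75/25 or DOPC) made by film hydration in 80 mM calcein, 50 mM HEPES, 100 mM NaCl, 0.3 mM EDTA, pH 7.4. Then 7 freeze–thaw cycles, 15 extrusions and Sephadex G-50 clean-up. Compound added from DMF (<0.2%) at 50 μM final phospholipid. Fluorescence read at ex 490/em 520 nm for 30 min; 0.1% Triton X-100 set 100% lysis; three independent experiments.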

[26] = test system: Staphylococcus aureus; assay: Antimicrobial activity against Staphylococcus aureus ATCC 29213 at 0.5 times MIC measured after 17 passages by multistep passage drug resistance selection study relative to wild type Staphylococcus aureus ATCC 29213 before passage; type: functional
In short: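 Multipassage selection in S. aureus ATCC29213 across an eight-concentration dilution series. Growth was read after 20−22 h. Bacteria growing at 0.5 × MIC were repassaged into a fresh series, 17 passages in total. Resistance was defined as a more than 4-fold rise over the initial MIC.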

[27] = test system: Lipid bilayer; assay: Induction of vesicle leakage in DOPC large unilamellar vesicles assessed as calcein release at 1/16 compound to lipid ratio by fluorescence assay; type: functional; in short: as §3
[28] = test system: Lipid bilayer; assay: Binding affinity to DOPE/DOPG large unilamellar vesicles by 1D 1H NMR spectroscopy
In short: (§4)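 Liposomes prepared as for the leakage LUVs: 30 mM DOPE/DOPG (75:25) or 30 mM DOPC. 1D 1H spectra of 1 mM compound recorded in water and in each liposome type at 600 MHz, 25 °C.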

[29] = test system: Staphylococcus aureus; assay: Antimicrobial activity against teicoplanin intermediate resistant Staphylococcus aureus isolates by broth macrodilution method; type: functional
[30] = test system: Lipid bilayer; assay: Binding affinity to DOPC large unilamellar vesicles by 1D 1H NMR spectroscopy; in short: as §4
[31] = test system: Staphylococcus aureus; assay: Antimicrobial activity against methicillin resistant Staphylococcus aureus DM21455 in absence of 4% BSA by broth macrodilution method; type: functional; in short: as §1
[32] = test system: Staphylococcus aureus; assay: Antimicrobial activity against methicillin resistant Staphylococcus aureus DM21455 in presence of 4% BSA by broth macrodilution method; type: functional
In short: (§5)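 MIC by CLSI broth macrodilution in Mueller Hinton broth, with BSA added to the bacterial suspension at a final 4% w/v. Inoculum was made by direct colony suspension from an 18−20 h tryptic soy agar plate.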

[33] = test system: Staphylococcus aureus; assay: Antimicrobial activity against Staphylococcus aureus ATCC 29213 in absence of 4% BSA by broth macrodilution method; type: functional; in short: as §1
[34] = test system: Staphylococcus aureus; assay: Antimicrobial activity against Staphylococcus aureus ATCC 29213 in presence of 4% BSA by broth macrodilution method; type: functional; in short: as §5
[35] = test system: Mus musculus; assay: Toxicity in C57BL6 mouse eye assessed as induction of toxicity related clinical signs at 3 mg/ml applied topically 5 times/day for 4 days; type: organism-based; settings: in vivo, topical_or_ocular, 96 h
In short: (§6)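 Three healthy wild-type C57BL6 mice (6−8 weeks) per treatment received 0.5, 1 or 3 mg/mL compound in 10 mM PBS. Applied topically to the eye 5 times/day for 4 days. Corneal clarity checked daily through day 4 by slit-lamp biomicroscopy; histological sections also inspected.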

[36] = test system: Mus musculus; assay: Toxicity in C57BL6 mouse eye assessed as effect on corneal clarity at 3 mg/ml applied topically 5 times/day for 4 days by slit lamp biomicroscopy; type: organism-based, Cornea; settings: in vivo, topical_or_ocular, 96 h; in short: as §6
[37] = test system: Mus musculus; assay: Toxicity in C57BL6 mouse eye assessed as effect on wound closure at 3 mg/ml applied topically 5 times/day for 4 days by slit lamp biomicroscopy; type: organism-based; settings: in vivo, topical_or_ocular, 96 h
[38] = test system: Mus musculus; assay: Toxicity in C57BL6 mouse eye assessed as inflammatory response at 3 mg/ml applied topically 5 times/day for 4 days by slit lamp biomicroscopy; type: organism-based; settings: in vivo, topical_or_ocular, 96 h; in short: as §6
[39] = test system: Staphylococcus aureus; assay: Antimicrobial activity against Staphylococcus aureus ATCC 29213 infected in mouse cornea infection model assessed as reduction in viable bacterial count at 0.3% solution applied topically 5 times/day dosed 1 day after infection relative to control; type: functional
In short: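 Mouse cornea given three superficial 1 mm scratches on one eye under ketamine/xylazine, then 10 μL of S. aureus ATCC 29213 suspension (1 × 10^8 CFU/mL in USP phosphate buffer) applied topically. Treated topically 5 times/day from day 1 postinfection; PBS negative control; 4 mice/group killed on days 1, 2 and 3. Corneas homogenized in 0.9% NaCl with 0.25% BSA, plated in duplicate on TSA (48 h, 35 °C); log10 CFU/cornea.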

SMILES: COC(=O)[C@H](CCCNC(=N)N)NC(=O)COc1cc2oc3cc(OCC(=O)N[C@@H](CCCNC(=N)N)C(=O)OC)c(OC)c(CC=C(C)C)c3c(=O)c2c(O)c1CC=C(C)C
- MIC [1]: 2 µg/mL (≈ 2.31 µM)
- MIC [2]: 3 µg/mL (≈ 3.46 µM)
- MIC [3]: 3 µg/mL (≈ 3.46 µM)
- MIC [4]: 2 µg/mL (≈ 2.31 µM)
- HC50 at 1 h [5]: 232 µg/mL
- Retention_time [6]: 7.96 min
- Selectivity Index [7]: 77
- Selectivity Index [8]: 77
- Selectivity Index [9]: 77
- Selectivity Index [10]: 77
- MIC [11]: 2 µg/mL (≈ 2.31 µM)
- MIC [12]: 4 µg/mL (≈ 4.61 µM)
- MIC [13]: 2 µg/mL (≈ 2.31 µM)
- MIC [14]: 2 µg/mL (≈ 2.31 µM)
- MIC [15]: 2 µg/mL (≈ 2.31 µM)
- MIC [16]: 2 µg/mL (≈ 2.31 µM)
- MIC [17]: 2 µg/mL (≈ 2.31 µM)
- MIC [18]: 2 µg/mL (≈ 2.31 µM)
- MIC [19]: 4 µg/mL (≈ 4.61 µM)
- MIC [20]: 4 µg/mL (≈ 4.61 µM)
- MIC [21]: 4 µg/mL (≈ 4.61 µM)
- Activity [22]: 99.9%
- Activity [23]: 99.9%
- MIC [24]: 3 µg/mL (≈ 3.46 µM)
- Activity [25]: 68%
- Activity [26]: Active
- Activity [27]: 32%
- Activity [28]: Active
- MIC [29]: 2 µg/mL (≈ 2.31 µM)
- Activity [30]: inactive
- MIC [31]: 3.12 µg/mL (≈ 3.6 µM)
- MIC [32]: 6.25 µg/mL
- MIC [33]: 1.56 µg/mL (≈ 1.8 µM)
- MIC [34]: 3.12 µg/mL
- Activity [35]: Non-toxic
- Activity [36]: Non-toxic
- Activity [37]: Non-toxic
- Activity [38]: Non-toxic
- inhibition (INH) [39]: 99.7%
